# Experiments:
# [1] = Aqueous solubility at pH 7.4; assay type: physicochemical; conditions: buffer
# In short: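 Solubility determined in water at pH 7.4.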
# [2] = Apparent permeability from apical to basolateral side in human Caco-2 cells at 10 uM; assay type: ADME, cell-based
# [3] = Volume of distribution at steady state in cynomolgus monkey at 5 mg/kg, iv; assay type: ADME, organism-based, Macaca fascicularis; design: dose 5 mg/kg, route intravenous; conditions: in vivo, read-out: Vdss
# Cynomolgus monkey [4] = test: AUC (0 to infinity) in cynomolgus monkey at 5 mg/kg, po; assay type: ADME, organism-based, Macaca fascicularis, Plasma; design: time infinity, dose 5 mg/kg, route oral; conditions: in vivo
# Cynomolgus monkey [5] = test: AUC (0 to infinity) in cynomolgus monkey at 5 mg/kg, iv; assay type: ADME, organism-based, Macaca fascicularis, Plasma; design: time infinity, dose 5 mg/kg, route intravenous; conditions: in vivo
# [6] = Oral bioavailability in cynomolgus monkey at 5 mg/kg; assay type: ADME, organism-based, Macaca fascicularis; conditions: in vivo
# [7] = Ratio of drug level in liver to plasma in Sprague-Dawley rat at 3 mg/kg, po after 1 hr; assay type: ADME, organism-based; design: dose 3 mg/kg, route oral; conditions: liver and plasma
# In short: (§1)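 Sprague–Dawley rats were given a single 3 mg/kg dose iv or po. Plasma and liver concentrations were measured at 1, 4, 8 and 12 h. Liver was not sampled at 1, 4 or 8 h after iv dosing. Liver-to-plasma concentration ratio was calculated at each time point.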
# [8] = Ratio of drug level in liver to plasma in Sprague-Dawley rat at 3 mg/kg, po after 4 hrs; assay type: ADME, organism-based; design: dose 3 mg/kg, route oral; conditions: liver and plasma; in short: as §1
# [9] = Ratio of drug level in liver to plasma in Sprague-Dawley rat at 3 mg/kg, po after 8 hrs; assay type: ADME, organism-based; design: dose 3 mg/kg, route oral; conditions: liver and plasma; in short: as §1
# [10] = Ratio of drug level in liver to plasma in Sprague-Dawley rat at 3 mg/kg, po after 12 hrs; assay type: ADME, organism-based; design: dose 3 mg/kg, route oral; conditions: liver and plasma; in short: as §1
# [11] = Ratio of drug level in liver to plasma in Sprague-Dawley rat at 3 mg/kg, iv after 12 hrs; assay type: ADME, organism-based; design: dose 3 mg/kg, route intravenous; conditions: liver and plasma; in short: as §1
# [12] = Volume of distribution at steady state in iv dosed Sprague-Dawley rat; assay type: ADME, organism-based; conditions: in vivo, read-out: Vdss
# In short: (§2)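 Sprague–Dawley rats got a single 3 mg/kg dose iv or po, with n = 12 (po) and 3 (iv). Plasma concentrations were followed over time to derive PK parameters.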
# Rattus norvegicus [13] = test: AUC (0 to infinity) in po dosed Sprague-Dawley rat; assay type: ADME, organism-based, Plasma; design: time infinity, route oral; conditions: in vivo; in short: as §2
# Rattus norvegicus [14] = test: AUC (0 to infinity) in iv dosed Sprague-Dawley rat; assay type: ADME, organism-based, Plasma; design: time infinity, route intravenous; conditions: in vivo; in short: as §2
# [15] = Oral bioavailability in Sprague-Dawley rat; assay type: ADME, organism-based; conditions: in vivo; in short: as §2
solubility [1] [µM],Papp A→B at 10 µM [2] [×10⁻⁶ cm/s],Vd [3] [L/kg],AUC (Cynomolgus monkey [4]) [ng·h/mL],AUC (Cynomolgus monkey [5]) [ng·h/mL],bioavailability [6] [%],Kp at 1 h [7],Kp at 4 h [8],Kp at 8 h [9],Kp at 12 h [10],Kp at 12 h [11],Vd [12] [L/kg],AUC (Rattus norvegicus [13]) [ng·h/mL],AUC (Rattus norvegicus [14]) [ng·h/mL],bioavailability [15] [%],Structure (SMILES)
44,0.06,0.039,241,17600,1,,,,,,,,,,CC(C)(C)CCn1nc(-c2cccs2)c(O)c(C2=Nc3ccc(NS(C)(=O)=O)cc3S(=O)(=O)N2)c1=O
55,0.016,0.096,124,10500,1,431,243,78,64,4,0.453,27,3630,1,CC(C)CCn1nc(-c2cccs2)c(O)c(C2=Nc3ccc(NS(C)(=O)=O)cc3S(=O)(=O)N2)c1=O

# Source: ChEMBL document CHEMBL1143086, “Novel HCV NS5B polymerase inhibitors derived from 4-(1',1'-dioxo-1',4'-dihydro-1'lambda(6)-benzo[1',2',4']thiadiazin-3'-yl)-5-hydroxy-2H-pyridazin-3-ones. Part 3: Further optimization of the 2-, 6-, and 7'-substituents and initial pharmacokinetic assessments” (Bioorg Med Chem Lett, 2008)
